Hits are enriched below; roughly 3.9% of the tested compounds scored in any of these assays.
STAT1 act – increases IFN-gamma driven STAT1 reporter signal. activation (% of control), % at 5.5 µM. NIH 3T3 STAT1-luciferase reporter, luminescence; 100% = IFN-gamma alone, no compound. 200,000 tested, 2.6% active;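 active means activation above the screen-wide mean activation plus 3 SD, cut at about 130% in these data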
NF-kB expr up – raises NF-kB expression in human neuronal cells; NF-kB reporter expression; hits give high values; fold change at 12.5 µM; 190,000 tested, 1.6% active; in the data active means fold change above about 3.3
APP 5'UTR act – activates APP 5'UTR luciferase reporter; SH-SY5Y APP 5'UTR luciferase reporter, luminescence; zero percent = DMSO vehicle wells; activation, % at 2 µM; 190,000 tested, 1% active; AID 1276;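 active means activation above a set limit, based on mean plus 3 SD of controls, cut at about 140% in these data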
FLuc stim CS – affects firefly luciferase, flagging false hits in luciferase stimulation screens | AID 1027 | activation factor at 10 µM | ATPlite luciferase biochemical, luminescence, 10 min; 0 = ATP-free wells, 1 = DMSO control | P08659 | 200,000 tested, under 10 active;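 active means luciferase activation factor, scaled between plate controls, of at least 2 with compound at 10 µM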
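Assay system – cell-free luciferase reagent · Medium – PBS-based ATP solution · Dosing – test compounds dosed from 2 mM stocks in 100% DMSO · Timing – 10 min, room temperature · Technique – light output (luminescence) · Measure – luminescence gain marking luciferase activators · Controls – No-ATP low control, compound-free enzyme-plus-ATP high control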
FLuc inhib CS – inhibits firefly luciferase, flagging false hits in luciferase inhibition screens; P08659; ATPLite firefly luciferase biochemical luminescence, 10 min; inhibition, % at 10 µM; 200,000 tested, 1.5% active; AID 1006;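 active means inhibition above about 50% when tested at 10 µM, limit read from the data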
Rad51 HR inh – blocks human Rad51 in homologous recombination | 200,000 tested, 0.085% active | AID 1385 | hRad51 DNA strand exchange, fluorescence dequenching | inhibition, % at 10 µM;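 active means inhibition above 40% at the single screening dose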
Target sequence (Q06609 whole entry, looked up): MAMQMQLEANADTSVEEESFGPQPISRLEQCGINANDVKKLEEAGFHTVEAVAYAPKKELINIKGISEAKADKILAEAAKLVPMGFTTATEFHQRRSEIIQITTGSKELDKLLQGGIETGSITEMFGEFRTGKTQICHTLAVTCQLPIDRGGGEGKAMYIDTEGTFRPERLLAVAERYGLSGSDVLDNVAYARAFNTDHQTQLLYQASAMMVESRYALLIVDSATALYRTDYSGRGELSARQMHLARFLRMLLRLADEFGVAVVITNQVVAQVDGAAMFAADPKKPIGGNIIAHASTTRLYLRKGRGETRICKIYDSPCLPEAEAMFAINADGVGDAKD
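Material: human Rad51–ssDNA filaments; Probe or stimulus: labelled 47-mer dsDNA for strand exchange; Doses: single 10 µM dose; Incubation: 37 °C 15-min filament assembly, 30-min compound preincubation, 15-min exchange; Technique: FRET fluorescence dequenching, excitation 485 nm, emission 520 nm; Measure: Fluorescence-based percent inhibition, control- and blank-normalised; Benchmarks: plate control and blank wells.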
A number is an active result.

Screening Nc1ccccc1C#Cc1ccccc1 returned STAT1 act 146, NF-kB expr up 8.7, APP 5'UTR act inactive, FLuc stim CS inactive, FLuc inhib CS inactive and Rad51 HR inh inactive.
CCOC(=O)Cc1csc(NC(=O)c2cc(OC)cc(OC)c2)n1 was read as STAT1 act inactive, NF-kB expr up inactive, APP 5'UTR act inactive, FLuc stim CS inactive, FLuc inhib CS inactive and Rad51 HR inh inactive.
For [O-]/[N+](=C/c1cccnc1)c1ccc(Br)cc1 the results were STAT1 act inactive, NF-kB expr up inactive, APP 5'UTR act inactive, FLuc stim CS inactive, FLuc inhib CS inactive and Rad51 HR inh inactive.
`CC(C)c1ccc(Nc2nnc(SCC(=O)Nc3ncc(S(=O)(=O)c4ccc([N+](=O)[O-])cc4)s3)s2)cc1` gave STAT1 act inactive, NF-kB expr up inactive, APP 5'UTR act inactive, FLuc stim CS inactive, FLuc inhib CS 73 and Rad51 HR inh inactive.
Screening COc1ccc(NS(=O)(=O)c2cccc(NC(=O)CCS(=O)(=O)c3ccccc3)c2)cc1 returned STAT1 act inactive, NF-kB expr up inactive, APP 5'UTR act inactive, FLuc stim CS inactive and FLuc inhib CS inactive.
`CCOC(=O)Cc1csc(NC(=O)/C=C\c2ccccc2)n1` gave STAT1 act inactive, NF-kB expr up inactive, APP 5'UTR act inactive, FLuc stim CS inactive, FLuc inhib CS 59.4 and Rad51 HR inh inactive.
For O=C1c2ccccc2-c2nnc(-c3ccccc3)cc21 the results were STAT1 act inactive, NF-kB expr up 3.32, APP 5'UTR act inactive, FLuc stim CS inactive, FLuc inhib CS 81.2 and Rad51 HR inh inactive.
For CCCC(=O)Nc1sc2c(c1C#N)CCCCC2 the results were STAT1 act inactive, NF-kB expr up 3.9, APP 5'UTR act inactive, FLuc stim CS inactive, FLuc inhib CS inactive and Rad51 HR inh inactive.
C/C(=N\NC(=O)c1cc(C(C)C)[nH]n1)c1ccco1 was read as STAT1 act inactive, NF-kB expr up inactive, APP 5'UTR act inactive, FLuc stim CS inactive, FLuc inhib CS 79 and Rad51 HR inh inactive.
`CCCc1ccc(-c2cc(C(=O)N/N=C/c3ccc([N+](=O)[O-])o3)c3ccccc3n2)cc1` gave STAT1 act inactive, NF-kB expr up inactive, APP 5'UTR act inactive, FLuc stim CS inactive and FLuc inhib CS 93.5.
`CC(O)CNc1cnccn1` (centres undefined) gave STAT1 act inactive, NF-kB expr up inactive, APP 5'UTR act inactive, FLuc stim CS inactive, FLuc inhib CS inactive and Rad51 HR inh inactive.
`COc1ccc(C2CC(c3ccccc3)=NN2C(=O)COC(=O)/C=C/c2ccc(O)c(OC)c2)cc1` (centres undefined) gave Rad51 HR inh inactive.
CCCNCc1cc(OC)c(OCC(=O)NCCc2ccccc2)cc1Br was read as STAT1 act inactive, NF-kB expr up inactive, APP 5'UTR act inactive, FLuc stim CS inactive and FLuc inhib CS inactive.
`Cc1cc(-c2ccc(Br)cc2)n[nH]1` gave STAT1 act 137.1, NF-kB expr up inactive, APP 5'UTR act inactive, FLuc stim CS inactive, FLuc inhib CS inactive and Rad51 HR inh inactive.
`CCOc1cc(/C=N/N2CCOCC2)ccc1OCc1ccc(C(=O)OC)o1` gave STAT1 act inactive, NF-kB expr up inactive, APP 5'UTR act inactive, FLuc stim CS inactive, FLuc inhib CS inactive and Rad51 HR inh inactive.
Screening O=C(O)c1ccccc1CSc1nc2ccccc2o1 returned STAT1 act 140.5, NF-kB expr up inactive, APP 5'UTR act inactive, FLuc stim CS inactive, FLuc inhib CS inactive and Rad51 HR inh inactive.
Cc1ccccc1-c1noc(-c2ccccc2C(=O)N2CCCC2)n1 was read as STAT1 act inactive, NF-kB expr up inactive, APP 5'UTR act inactive, FLuc stim CS inactive, FLuc inhib CS inactive and Rad51 HR inh inactive.
Screening COc1cc(/C=N/N=C(N)N)ccc1OCc1ccc(Cl)cc1 returned STAT1 act inactive, NF-kB expr up inactive, APP 5'UTR act 180, FLuc stim CS inactive, FLuc inhib CS inactive and Rad51 HR inh inactive.
C=CCn1c(CNC(=O)c2cccs2)nnc1SCC(=O)Nc1ccc(C(=O)O)cc1 was read as STAT1 act inactive, NF-kB expr up inactive, APP 5'UTR act inactive, FLuc stim CS inactive, FLuc inhib CS inactive and Rad51 HR inh inactive.
COc1ccc(Nc2nnc(SCC(=O)N3CCCC3)s2)cc1 was read as STAT1 act inactive, NF-kB expr up inactive, APP 5'UTR act inactive, FLuc stim CS inactive and FLuc inhib CS inactive.
C=CCOC(=O)/C(=C\c1ccccc1)NC(=O)c1ccc(C)cc1 was read as STAT1 act 132, NF-kB expr up inactive, APP 5'UTR act inactive, FLuc stim CS inactive, FLuc inhib CS inactive and Rad51 HR inh inactive.
C(/CCc1ccccc1)=N\Nc1nc2ccccc2[nH]1 was read as STAT1 act inactive, NF-kB expr up inactive, APP 5'UTR act inactive, FLuc stim CS inactive, FLuc inhib CS 84 and Rad51 HR inh inactive.
`COC(=O)c1ccccc1NC(=O)c1c(O)c2c([nH]c1=O)CCCC2` gave STAT1 act inactive, NF-kB expr up inactive, APP 5'UTR act inactive, FLuc stim CS inactive, FLuc inhib CS inactive and Rad51 HR inh inactive.
`C=CCN1N=C(/C=C/c2ccc(C)cc2)CCC1=O` gave STAT1 act 137, NF-kB expr up inactive, APP 5'UTR act inactive, FLuc stim CS inactive, FLuc inhib CS inactive and Rad51 HR inh inactive.
`COc1ccc(-c2nnc(SCC(=O)c3cccs3)o2)cc1` gave STAT1 act 134.2, NF-kB expr up 3.69, APP 5'UTR act inactive, FLuc stim CS inactive, FLuc inhib CS inactive and Rad51 HR inh inactive.
CSCCn1c(C(C)(C)C)cc(C(=O)O)c1C was read as Rad51 HR inh inactive.
`COc1ccc(NC(=O)c2ccco2)c([N+](=O)[O-])c1` gave STAT1 act 138, NF-kB expr up inactive, APP 5'UTR act inactive, FLuc stim CS inactive, FLuc inhib CS inactive and Rad51 HR inh inactive.
Screening Cc1ccc(C(=O)Nc2ccc3c(c2)OCCO3)o1 returned STAT1 act inactive, NF-kB expr up 4.01, APP 5'UTR act inactive, FLuc stim CS inactive and FLuc inhib CS 83.5.
Screening COc1ccc(OC)c(NC(=O)c2ccc(CSc3ncccn3)cc2)c1 returned STAT1 act inactive, NF-kB expr up inactive, APP 5'UTR act inactive, FLuc stim CS inactive, FLuc inhib CS inactive and Rad51 HR inh inactive.
Screening CCc1cc2ccccc2nc1SCC(=O)Nc1cc(OC)c(OC)cc1C(=O)O returned STAT1 act inactive, NF-kB expr up inactive, APP 5'UTR act inactive, FLuc stim CS inactive and FLuc inhib CS inactive.
Screening COc1ccc(-c2nc(CCl)cs2)cc1 returned STAT1 act inactive, NF-kB expr up inactive, APP 5'UTR act inactive, FLuc stim CS inactive, FLuc inhib CS inactive and Rad51 HR inh inactive.
Screening NS(=O)(=O)c1ccc2nc(NC(=O)C3CCCO3)sc2c1 (centres undefined) returned STAT1 act inactive, NF-kB expr up inactive, APP 5'UTR act inactive, FLuc stim CS inactive, FLuc inhib CS inactive and Rad51 HR inh inactive.
CCOc1ccc(NC(=O)/C=C/c2ccccc2)c([N+](=O)[O-])c1 was read as STAT1 act 131, NF-kB expr up inactive, APP 5'UTR act inactive, FLuc stim CS inactive, FLuc inhib CS inactive and Rad51 HR inh inactive.
Screening Cc1ccc(C2=Nc3ccccc3N=C(C(Cl)Cl)C2)cc1 returned STAT1 act inactive, NF-kB expr up 3.99, APP 5'UTR act inactive, FLuc stim CS inactive, FLuc inhib CS inactive and Rad51 HR inh inactive.
`CCOC(=O)c1sc2nc3c(cc2c1N)COC(C)(C)C3` gave STAT1 act 136.0, NF-kB expr up 5.9, APP 5'UTR act inactive, FLuc stim CS inactive, FLuc inhib CS inactive and Rad51 HR inh inactive.

Source: PubChem
